# Where two headings read alike, the source gives them in different places.
# Experiments:
# Caco-2 cell monolayers [1] = test: In vitro Caco-2 cell monolayer transport, apical-to-basolateral; format: in vitro ADME, human; conditions: for Apically loaded amount retained on the apical side: Caco-2 cell transport, authors' unpublished data
# Method in brief: (§1)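 Caco-2 cells grown in high-glucose DMEM with 10% FBS and 1% nonessential amino acids at 37 °C, 5% CO2. Seeded at 1.0 × 10^5 cells/cm2 on 4.2 cm2 inserts. Monolayers with TEER >250 Ω cm2 were HBSS-washed and preincubated 1 h at 37 °C. Compound was loaded apically, with samples taken at 0–4 h. Analysed by UPLC–MS/MS; Papp = (dQ/dt)/(A × C0).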
# [2] = as above; format: in vitro ADME, human; conditions: human, Caco-2
# Method in brief: as §1
# [3] = format: in vivo, rat; conditions: for AUC(0-t) / Cmax / Tmax: male, SD, rat, plasma, po
# Caco-2 cell monolayers [4] = conditions: flavonoids glucosides; ref the previous report; cited from earlier work
smiles,measurement,setting,value
O=C(/C=C/c1ccc(O)c(O)c1)O[C@@H]1C[C@](O)(C(=O)O)C[C@@H](O)[C@H]1O [Chlorogenic acid],"Papp-value increased to, compared to control",Caco-2 cell monolayers [1]; with addition of 0.1% (w/v) of COS,9800%
same,Papp A→B at 4 h,[2],190 ± 33.5 nm/s
same,AUC(0-t),[3]; 25 mg/kg,0.658 µg·h/mL
same,Cmax,[3]; 25 mg/kg,0.284 ± 0.0768 µg/mL
same,Tmax,[3]; 25 mg/kg,13.8 min
same,AUC(0-t),[3]; 10 ml/kg,0.541 µg·h/mL
same,Cmax,[3]; 10 ml/kg,0.236 ± 0.0612 µg/mL
same,Tmax,[3]; 10 ml/kg,30 min
same,"AUC increased to, compared to control","[3]; with COS 25 mg/kg, rats, oral",122%
O=c1cc(-c2ccc(O)c(O)c2)oc2cc(O[C@@H]3O[C@H](CO)[C@@H](O)[C@H](O)[C@H]3O)cc(O)c12 [Galuteolin],Absorption into Caco-2 cell,Caco-2 cell monolayers [4],cannot be well absorbed
same,Apically loaded amount retained on the apical side,Caco-2 cell monolayers [1],about 100%
O=c1c(O[C@@H]2O[C@H](CO)[C@H](O)[C@H](O)[C@H]2O)c(-c2ccc(O)c(O)c2)oc2cc(O)cc(O)c12 [Hyperoside],Absorption into Caco-2 cell,Caco-2 cell monolayers [4],cannot be well absorbed
O=c1cc(-c2ccc(O)c(O)c2)oc2cc(O[C@@H]3O[C@H](CO)[C@H](O)[C@H](O)[C@H]3O)cc(O)c12 [Luteolin-7-o--β-D-galactoside],Absorption into Caco-2 cell,Caco-2 cell monolayers [4],cannot be well absorbed
C[C@@H]1O[C@@H](OC[C@H]2O[C@@H](Oc3c(-c4ccc(O)c(O)c4)oc4cc(O)cc(O)c4c3=O)[C@H](O)[C@@H](O)[C@@H]2O)[C@H](O)[C@H](O)[C@H]1O [Rutin],Absorption into Caco-2 cell,Caco-2 cell monolayers [4],cannot be well absorbed
same,Apically loaded amount retained on the apical side,Caco-2 cell monolayers [1],about 100%
O=c1c(O[C@@H]2O[C@H](CO)[C@H](O)[C@H](O)[C@H]2O)c(-c2ccc(O)c(O)c2)oc2cc(O)cc(O)c12 [hyperin],Apically loaded amount retained on the apical side,Caco-2 cell monolayers [1],about 100%
